This note sets out measurements from ChEMBL document CHEMBL1275432, “Daptomycin is effective in treatment of experimental endocarditis due to methicillin-resistant and glycopeptide-intermediate Staphylococcus aureus” (Antimicrob Agents Chemother, 2008).

The subject of series [1] is Staphylococcus aureus. The experiment in a line: Antimicrobial activity against glycopeptide-intermediate Staphylococcus aureus ATCC 700788 by microdilution method. In kind it is functional. An outline of the steps: (§1)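 Broth microdilution MIC and MBC per CLSI in cation-adjusted Mueller-Hinton broth. For daptomycin, the broth was adjusted to 50 µg/ml calcium. S. aureus ATCC 29213 was the control strain.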
Background: Dilution methods test growth across graded concentrations, often in twofold steps.

Series [2] deals with Staphylococcus aureus. The experiment in a line: Antimicrobial activity against methicillin-resistant Staphylococcus aureus by Etest. In kind it is functional.
Series [3] deals with Staphylococcus aureus. The experiment in a line: Antimicrobial activity against methicillin-resistant Staphylococcus aureus after 72 hrs by Etest. In kind it is functional.
Series [4] has as its system Staphylococcus aureus. As to the kind of experiment: Bactericidal activity against methicillin-resistant Staphylococcus aureus 277 at 0.5 to 4 times MIC by time-kill experiment. In kind it is functional, organism-based. An outline of the steps:
(§2)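 Time-kill curves per CLSI, run in duplicate. Inoculum was 10^5 CFU/ml, with drug at 0.5–4× MIC. Viable counts were taken at 0, 4 and 24 h. Bactericidal was defined as a ≥3-log CFU reduction at 24 h versus the initial inoculum.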

Series [5] deals with Staphylococcus aureus. The experiment in a line: Bactericidal activity against glycopeptide-intermediate Staphylococcus aureus ATCC 700788 at 0.5 to 4 times MIC by time-kill experiment. In kind it is functional, organism-based. An outline of the steps: as §2
Series [6] can be described thus: Cmax in human serum at 6 mg/kg, iv administered every 24 hrs. In kind it is ADME, organism-based. Details: dose 6 mg/kg, route intravenous.
A short description of series [7]: Terminal half-life in human serum at 6 mg/kg, iv administered every 24 hrs. In kind it is ADME, organism-based. Details: dose 6 mg/kg, route intravenous.
The nature of series [8]: AUC in human serum at 6 mg/kg, iv administered every 24 hrs. In kind it is ADME, organism-based. Details: dose 6 mg/kg, route intravenous.
Series [9] in a line: Plasma protein binding in human serum at 6 mg/kg, iv administered every 24 hrs. In kind it is ADME, organism-based. Details: dose 6 mg/kg, route intravenous. The settings on record: read-out: PPB (converted).
Series [10] is described as follows: Plasma protein binding in New Zealand White rabbit plasma at 6 mg/kg, iv administered every 24 hrs. In kind it is ADME, organism-based, Oryctolagus cuniculus. Details: dose 6 mg/kg, route intravenous. The following applies: read-out: PPB (converted).
Series [11] deals with Staphylococcus aureus. As to the kind of experiment: Antimicrobial activity against methicillin-resistant Staphylococcus aureus 277 by microdilution method. In kind it is functional. The essentials:
as §1

Series [12] can be described thus: Cmin in New Zealand White rabbit infected with glycopeptide-intermediate Staphylococcus aureus after 24 hrs. In kind it is ADME, organism-based, Oryctolagus cuniculus. The following applies: in vivo, read-out: Cmin. The essentials: (§3)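 Trough serum concentrations were taken in rabbits with catheter-induced aortic valve endocarditis. Infection was 1 ml i.v. via the marginal ear vein: 7 × 10^5 CFU/ml for MRSA or 8 × 10^5 CFU/ml for GISA. Human-simulating pump infusion started 18 h after infection and ran 48 h. Daptomycin was assayed by M. luteus bioassay, vancomycin by immunoturbidimetry.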

Series [13] concerns Staphylococcus aureus. The experiment in a line: Bacteriostatic activity against methicillin-resistant Staphylococcus aureus 277 at 0.5 to 4 times MIC by time-kill experiment. In kind it is functional, organism-based. An outline of the steps: as §2
Series [14] has as its system Staphylococcus aureus. The experiment in a line: Bacteriostatic activity against glycopeptide-intermediate Staphylococcus aureus ATCC 700788 at 0.5 to 4 times MIC by time-kill experiment. In kind it is functional, organism-based. The essentials:
as §2

The nature of series [15]: Terminal half-life in human serum at 1 g, iv administered every 12 hrs. In kind it is ADME, organism-based.
The nature of series [16]: Terminal half-life in New Zealand White rabbit at 1 g, iv administered every 12 hrs. The following applies: in vivo. In kind it is ADME, organism-based, Oryctolagus cuniculus. An outline of the steps: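 The vancomycin line simulated 1 g i.v. q 12 h (30 mg/kg/day in 2 doses). The daptomycin line simulated 6 mg/kg q 24 h. Parameters came from an open 2-compartment model. Daptomycin was measured by disk-plate bioassay with Micrococcus luteus ATCC 9341 (sensitivity 0.5 µg/ml). Vancomycin was measured by latex-boosted immunoturbidimetry (LOD 0.8 µg/ml).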

Series [17] can be described thus: Plasma protein binding in New Zealand White rabbit plasma at 1 g, iv administered every 12 hrs. In kind it is ADME, organism-based, Oryctolagus cuniculus. The settings on record: read-out: PPB (converted).
The nature of series [18]: Cmin in New Zealand White rabbit infected with methicillin-resistant Staphylococcus aureus after 24 hrs. In kind it is ADME, organism-based, Oryctolagus cuniculus. The following applies: in vivo, read-out: Cmin. An outline of the steps:
as §3

In brackets after ≈: the same amount, converted by molar mass. Activity calls are given as the source filed them.

The MBC is the lowest tested concentration that kills the bacteria rather than only halting them. As a reminder, the MIC is the least concentration at which growth counts as inhibited. As for GENTAMICIN, in the series on Staphylococcus aureus [1], the MBC turned out to be 128 µg/mL and the MIC came out at 0.25 µg/mL.

The term Cmax denotes the peak of the concentration-time curve. As a reminder, the half-life is the time in which the quantity being followed falls by half. A higher half-life goes with slow decline. One may read the AUC as concentration integrated over time. Lower therefore signals low exposure. In the case of `CCCCCCCCCC(=O)N[C@@H](Cc1c[nH]c2ccccc12)C(=O)N[C@H](CC(N)=O)C(=O)N[C@@H](CC(=O)O)C(=O)N[C@@H]1C(=O)NCC(=O)N[C@@H](CCCN)C(=O)N[C@@H](CC(=O)O)C(=O)N[C@H](C)C(=O)N[C@@H](CC(=O)O)C(=O)NCC(=O)N[C@H](CO)C(=O)N[C@@H]([C@H](C)CC(=O)O)C(=O)N[C@@H](CC(=O)c2ccccc2N)C(=O)O[C@@H]1C`, the MIC in the series on Staphylococcus aureus [2] was found to be 0.12 µg/mL (≈ 0.074 µM); in the series on Staphylococcus aureus [3], 0.5 µg/mL (≈ 0.309 µM); in the series with Staphylococcus aureus [11], 0.12 µg/mL (≈ 0.074 µM); in the series with Staphylococcus aureus [1], 0.5 µg/mL (≈ 0.309 µM). The result with Staphylococcus aureus [4] and in the series with Staphylococcus aureus [5] was Active. For the same compound, in series [6], the peak level (Cmax) was 86000 ng/mL. The compound further had a half-life in series [7] of 9.5 h. The compound further gave an AUC at 24 h in [8] of 974 µg·h/mL. The fraction unbound at 24 h in series [9] is 0.08; in series [10], 0.1. Moreover, the MBC in the series on Staphylococcus aureus [1] worked out at 1 µg/mL (≈ 0.617 µM).

Take `CN[C@H](CC(C)C)C(=O)N[C@H]1C(=O)N[C@@H](CC(N)=O)C(=O)N[C@H]2C(=O)N[C@H]3C(=O)N[C@H](C(=O)N[C@H](C(=O)O)c4cc(O)cc(O)c4-c4cc3ccc4O)[C@H](O)c3ccc(c(Cl)c3)Oc3cc2cc(c3O[C@@H]2O[C@H](CO)[C@@H](O)[C@H](O)[C@H]2O[C@H]2C[C@](C)(N)[C@H](O)[C@H](C)O2)Oc2ccc(cc2Cl)[C@H]1O` [VANCOMYCIN]: the concentration at 24 h in series [12] and in series [18] was 20000 ng/mL each time. The compound further gave an MIC in the series with Staphylococcus aureus [3] of 8 µg/mL (≈ 5.52 µM). Moreover, the outcome with Staphylococcus aureus [13] and with Staphylococcus aureus [14] was Active. Moreover, the values for the half-life in series [15] and in [16] were 4.8 h and 1.3 h, respectively. The fraction unbound at 12 h in [17] was 0.35.
